One assay deals with PDE10A (Homo sapiens, UniProt Q9Y233). In words: PDE10A inhibition, fluorescence polarization. The class given is biochemical. Put shortly:
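Test compound was dissolved in DMSO, stored at −20 °C and tested in a 10-point, 3-fold serial dilution from a top concentration of 1 µmol/L (n = 3). Enzyme activity was read by fluorescence polarization, and IC50 was derived from the concentration–response data.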

Assay [1] relates to PDE1A/B/C, PDE2A, PDE3A/B, PDE4A/B/C/D, PDE5A, PDE7A, PDE8A, PDE9A. In words: PDE selectivity panel, fluorescence polarization, single dose 5 μmol/L. The conditions noted are these: concentrations up to 5 μmol/L. Type of assay: biochemical.

PDE10A, sequence (Q9Y233 whole entry): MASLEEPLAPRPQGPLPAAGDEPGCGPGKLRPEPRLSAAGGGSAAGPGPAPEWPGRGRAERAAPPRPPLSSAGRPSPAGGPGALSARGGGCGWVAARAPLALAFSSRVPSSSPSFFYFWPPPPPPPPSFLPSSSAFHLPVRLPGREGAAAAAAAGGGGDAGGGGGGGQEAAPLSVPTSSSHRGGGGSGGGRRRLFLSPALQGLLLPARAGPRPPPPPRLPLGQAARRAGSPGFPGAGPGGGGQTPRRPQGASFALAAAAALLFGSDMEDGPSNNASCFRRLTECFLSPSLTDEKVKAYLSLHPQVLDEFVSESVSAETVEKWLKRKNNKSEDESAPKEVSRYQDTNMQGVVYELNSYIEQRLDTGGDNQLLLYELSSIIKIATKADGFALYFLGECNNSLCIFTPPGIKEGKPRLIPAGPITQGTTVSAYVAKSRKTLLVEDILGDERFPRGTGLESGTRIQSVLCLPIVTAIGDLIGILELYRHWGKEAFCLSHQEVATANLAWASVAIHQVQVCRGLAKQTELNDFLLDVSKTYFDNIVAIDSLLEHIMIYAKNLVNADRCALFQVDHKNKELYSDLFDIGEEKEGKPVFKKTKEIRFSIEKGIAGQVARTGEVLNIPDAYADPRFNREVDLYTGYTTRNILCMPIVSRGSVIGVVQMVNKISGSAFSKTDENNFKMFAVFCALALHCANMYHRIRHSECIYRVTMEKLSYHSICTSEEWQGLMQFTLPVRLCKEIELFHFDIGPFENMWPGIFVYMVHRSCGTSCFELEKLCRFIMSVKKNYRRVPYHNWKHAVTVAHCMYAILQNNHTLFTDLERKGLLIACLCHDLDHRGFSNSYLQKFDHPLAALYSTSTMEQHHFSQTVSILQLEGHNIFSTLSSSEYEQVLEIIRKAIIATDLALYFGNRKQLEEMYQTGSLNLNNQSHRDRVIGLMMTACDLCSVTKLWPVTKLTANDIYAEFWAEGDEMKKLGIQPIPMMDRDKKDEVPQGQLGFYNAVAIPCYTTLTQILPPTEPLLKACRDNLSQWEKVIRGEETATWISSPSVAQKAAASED

As for `Cc1ccc2c(=O)n(-c3ccc(F)cc3)c(CCN3C(=O)c4cccc(OC(C)C)c4C3=O)nc2c1` [compound 9, 2-(2-(3-(4-Fluorophenyl)-7-methyl-4-oxo-3,4-dihydroquinazolin-2-yl)ethyl)-4-isopropoxyisoindoline-1,3-dione], the IC50 on PDE10A was determined as 2.07 nM. The “inhibition of other PDE subtypes” value in assay [1] was “no significant inhibition”.

Source of the values: article PMC9279629 (Acta Pharmaceutica Sinica. B, 2021).
